{"source": "ChEMBL document CHEMBL4364238", "about": "“Discovery of BNC375, a Potent, Selective, and Orally Available Type I Positive Allosteric Modulator of α7 nAChRs” (ACS Med Chem Lett, 2019)", "key": {"Cytochrome P450 2C9": {"target": "Cytochrome P450 2C9 (Homo sapiens, UniProt P11712)", "sequence (P11712 whole entry)": "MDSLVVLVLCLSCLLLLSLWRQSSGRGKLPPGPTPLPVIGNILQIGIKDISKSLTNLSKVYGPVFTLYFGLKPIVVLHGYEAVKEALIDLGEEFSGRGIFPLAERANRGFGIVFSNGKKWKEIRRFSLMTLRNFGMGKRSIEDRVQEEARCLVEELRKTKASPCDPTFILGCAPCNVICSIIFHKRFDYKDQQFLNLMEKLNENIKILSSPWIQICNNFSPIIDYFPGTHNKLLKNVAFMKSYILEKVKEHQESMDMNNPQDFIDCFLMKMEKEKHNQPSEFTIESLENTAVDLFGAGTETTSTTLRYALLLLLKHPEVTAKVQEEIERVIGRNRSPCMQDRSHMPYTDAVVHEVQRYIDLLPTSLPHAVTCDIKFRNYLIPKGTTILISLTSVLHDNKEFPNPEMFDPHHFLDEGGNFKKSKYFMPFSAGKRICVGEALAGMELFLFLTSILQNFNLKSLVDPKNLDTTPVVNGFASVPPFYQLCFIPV", "experiment": "Inhibition of CYP2C9 (unknown origin)", "format": "ADME"}, "[1]": {"target": "Neuronal acetylcholine receptor subunit alpha-7 (Rattus norvegicus) (UniProt Q05941)", "sequence (Q05941 whole entry)": "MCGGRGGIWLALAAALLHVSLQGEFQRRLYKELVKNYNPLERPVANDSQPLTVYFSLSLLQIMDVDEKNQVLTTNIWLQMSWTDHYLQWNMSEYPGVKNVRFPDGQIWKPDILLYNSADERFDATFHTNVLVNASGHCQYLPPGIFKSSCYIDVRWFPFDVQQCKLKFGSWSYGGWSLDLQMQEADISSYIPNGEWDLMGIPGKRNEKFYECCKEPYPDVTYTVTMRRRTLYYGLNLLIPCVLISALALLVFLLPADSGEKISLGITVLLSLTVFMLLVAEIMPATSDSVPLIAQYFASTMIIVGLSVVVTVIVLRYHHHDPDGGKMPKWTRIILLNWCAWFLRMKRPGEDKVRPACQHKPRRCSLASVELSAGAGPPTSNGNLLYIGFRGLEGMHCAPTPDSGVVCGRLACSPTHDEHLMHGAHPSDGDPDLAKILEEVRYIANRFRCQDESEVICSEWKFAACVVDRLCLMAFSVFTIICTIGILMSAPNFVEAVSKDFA", "experiment": "Positive allosteric modulator activity at rat alpha7 nAChR expressed in GH4C1 cells assessed as potentiation of acetylcholine response at 3 uM at -70 mV holding potential preincubated for 30 secs followed by co-application with acetylcholine by automated patch clamp assay", "format": "cell-based", "in_short": "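Automated planar patch clamp on stable GH4C1 (rat) cell lines expressing rat α7 nAChR; test compound at 3 μM with an EC₂₀ acetylcholine challenge; percent change in peak current versus acetylcholine alone taken as P₃.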"}, "[2]": {"experiment": "Stability in mouse liver microsomes assessed as hepatic extraction ratio at 1 uM measured for 45 mins by LC-MS/MS analysis", "format": "ADME, Microsome", "conditions": "read-out: ERH"}, "[3]": {"target": "Neuronal acetylcholine receptor subunit alpha-7 (Rattus norvegicus) (UniProt Q05941)", "experiment": "(§1) Positive allosteric modulatory activity at rat alpha7 nAChR expressed in GH4C1 cells assessed as potentiation of acetylcholine response at -70 mV holding potential preincubated for 30 secs followed by co-application with acetylcholine by manual patch clamp assay", "format": "cell-based", "in_short": "(§2)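 Conventional manual patch-clamp with a fast-application system on stable GH4C1 cells expressing rat α7 nAChR; currents evoked by acetylcholine with and without test compound; peak-current change relative to acetylcholine alone gives potentiation (P₃ at 3 μM; concentration–response for EC₅₀ and Pmax).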"}, "[4]": {"target": "Neuronal acetylcholine receptor subunit alpha-7 (Rattus norvegicus, UniProt Q05941)", "sequence (Q05941 whole entry)": "as above", "experiment": "as §1", "format": "cell-based", "in_short": "as §2"}, "Cytochrome P450 2C19": {"target": "Cytochrome P450 2C19 (Homo sapiens, UniProt P33261)", "sequence (P33261 whole entry)": "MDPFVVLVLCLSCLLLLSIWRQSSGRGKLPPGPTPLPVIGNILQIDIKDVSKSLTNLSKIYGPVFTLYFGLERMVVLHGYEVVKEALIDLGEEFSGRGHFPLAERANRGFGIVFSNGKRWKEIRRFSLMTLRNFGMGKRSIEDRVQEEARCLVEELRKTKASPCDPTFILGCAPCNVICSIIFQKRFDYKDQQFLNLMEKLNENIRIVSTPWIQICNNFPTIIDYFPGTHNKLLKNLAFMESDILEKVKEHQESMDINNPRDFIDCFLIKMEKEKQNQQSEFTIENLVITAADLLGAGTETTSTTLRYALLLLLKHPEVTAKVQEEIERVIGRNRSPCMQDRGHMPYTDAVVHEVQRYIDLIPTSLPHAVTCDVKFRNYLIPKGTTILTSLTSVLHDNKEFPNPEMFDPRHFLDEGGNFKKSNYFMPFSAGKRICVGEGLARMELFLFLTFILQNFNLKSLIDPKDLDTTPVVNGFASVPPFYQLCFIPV", "experiment": "Inhibition of CYP2C19 (unknown origin)", "format": "ADME"}, "[5]": {"target": "Neuronal acetylcholine receptor subunit alpha-7 (Rattus norvegicus) (UniProt Q05941)", "experiment": "Positive allosteric modulatory activity at rat alpha7 nAChR expressed in GH4C1 cells assessed as potentiation of peak current at -70 mV holding potential preincubated for 30 secs followed by co-application with acetylcholine by manual patch clamp assay relative to acetylcholine-induced peak current", "format": "cell-based", "in_short": "as §2"}, "[6]": {"target": "Neuronal acetylcholine receptor subunit alpha-7 (Rattus norvegicus) (UniProt Q05941)", "experiment": "Agonist activity at rat alpha7 nAChR expressed in GH4C1 cells assessed as current response at 3 uM at -70 mV holding potential by manual patch clamp assay", "format": "cell-based", "in_short": "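Manual patch clamp with fast application on stable GH4C1 cells expressing α7 nAChR; test compound applied without acetylcholine to look for evoked currents.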"}, "[7]": {"experiment": "Solubility of the compound at pH 2", "format": "physicochemical", "conditions": "buffer"}, "Mus musculus": {"test_system": "Mus musculus", "experiment": "Reversal of scopolamine-induced memory impairment in mouse assessed as spontaneous alteration at 3 to 30 mg/kg, po administered with compond and scopolamine at 60 mins and 30 mins respectively prior to test by T-maze test", "format": "functional, organism-based", "in_short": "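Mouse T-maze continuous alternation task; reversal of scopolamine-induced loss of spontaneous alternation after ip or oral doses of 3 and 30 mg/kg; significant doses reported.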"}, "[8]": {"experiment": "Solubility of the compound at pH 6.5", "format": "physicochemical", "conditions": "buffer"}, "[9]": {"experiment": "Stability in human liver microsomes assessed as hepatic extraction ratio at 1 uM measured for 45 mins by LC-MS/MS analysis", "format": "ADME, Microsome", "conditions": "read-out: ERH"}}, "note": "pEC50, pIC50: −log10 of the molar value. Active and inactive are the calls of the source. The rule behind the calls is not given here.", "data": [{"molecule": "COc1ccc(Cl)cc1NCC1C(c2ccc(S(N)(=O)=O)cc2)C1(C)C", "note": "(racemic)", "values": [{"measurement": "pIC50", "setting": "Cytochrome P450 2C9", "result": "< 5.00"}, {"measurement": "Activity", "setting": "[1]", "result": 7900, "unit": "%"}, {"measurement": "hepatic extraction ratio at 0.75 h, 1 µM", "setting": "[2]", "result": 0.82}, {"measurement": "Activity", "setting": "[3]", "result": "Dose-dependent effect"}, {"measurement": "pEC50", "setting": "[4]", "result": 7.60}, {"measurement": "pIC50", "setting": "Cytochrome P450 2C19", "result": "< 5.00"}, {"measurement": "Emax", "setting": "[5]", "result": 650, "unit": "%"}, {"measurement": "inhibition", "setting": "[6]", "result": "inactive"}, {"measurement": "solubility", "setting": "[7]", "result": "1.6 to 3.1", "unit": "µg/mL"}, {"measurement": "inhibition", "setting": "Mus musculus", "result": "Active"}, {"measurement": "solubility", "setting": "[8]", "result": "> 100", "unit": "µg/mL"}, {"measurement": "hepatic extraction ratio at 0.75 h, 1 µM", "setting": "[9]", "result": 0.64}]}]}
